Results published in ChEMBL document CHEMBL2040794, “Synthesis and structure-activity analysis of new phosphonium salts with potent activity against African trypanosomes” (J Med Chem, 2012).

How the values were obtained:
[1] = tested on: Trypanosoma brucei brucei; assay: Antitrypanosomal activity against diminazene-, pentamidine-, and melaminophenyl arsenical-resistant HAPT1-deficient Trypanosoma brucei brucei B48 after 3 days by alamar blue assay; type: functional, organism-based; conditions: Trypanosoma brucei, B48, 72 h
Summary of the method: (§1)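 Bloodstream-form T. b. brucei (wild-type s427; TbAT1-KO, made from s427 by TbAT1 deletion; B48, selected from TbAT1-KO in vitro on pentamidine, lacking functional HAPT1). Cells were exposed to compound for 48 h, then resazurin (Alamar blue) was added for a further 24 h. A single fluorescence reading gave EC50.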

[2] = tested on: L6; assay: Cytotoxicity against rat L6 cells after 72 hrs by alamar blue assay; type: cell-based; conditions: Rattus norvegicus, L6, 72 h
[3] = Selectivity index, ratio of EC50 for rat L6 cells to EC50 for Trypanosoma brucei rhodesiense STIB900; type: toxicity, cell-based; conditions: L6 cells, read-out: Ratio EC50
Summary of the method: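 Ratio of EC₅₀ in L6 cells to EC₅₀ against T. b. rhodesiense STIB900, both from Alamar blue assays.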

[4] = Selectivity index, ratio of EC50 for human HEK cells to EC50 for wild type Trypanosoma brucei brucei Lister 427; type: toxicity, cell-based, HEK293; conditions: HEK cells, read-out: Ratio EC50
Summary of the method: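 Ratio of EC₅₀ in HEK cells to EC₅₀ in wild-type T. b. brucei s427, both from resazurin assays.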

[5] = tested on: Trypanosoma brucei rhodesiense; assay: Antitrypanosomal activity against Trypanosoma brucei rhodesiense STIB900 infected in rat L6 cells after 72 hrs by alamar blue assay; type: functional, organism-based; conditions: Trypanosoma brucei, STIB900, 72 h
[6] = tested on: Trypanosoma brucei brucei; assay: Resistance factor, ratio of EC50 for diminazene aceturate-resistant TbAT1 gene-deficient Trypanosoma brucei brucei AT1-KO to EC50 for wild type Trypanosoma brucei brucei Lister 427; type: functional
Summary of the method: (§2)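 Resistance factor is the EC50 in the resistant line (TbAT1-KO or B48) divided by the EC50 in wild-type s427. […] Resistant and wild-type EC50s were compared by Student t-test.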

[7] = tested on: Trypanosoma brucei brucei; assay: Antitrypanosomal activity against wild type Trypanosoma brucei brucei Lister 427 after 3 days by alamar blue assay; type: functional, organism-based; conditions: Trypanosoma brucei, Lister 427, 72 h; summary of the method: as §1
[8] = tested on: Trypanosoma brucei brucei; assay: Resistance factor, ratio of EC50 for diminazene-, pentamidine-, and melaminophenyl arsenical-resistant HAPT1-deficient Trypanosoma brucei brucei B48 to EC50 for wild type Trypanosoma brucei brucei Lister 427; type: functional; summary of the method: as §2
[9] = Cytotoxicity against human HEK cells after 3 days by alamar blue assay; type: cell-based, HEK293; conditions: Homo sapiens, HEK293, 72 h
Summary of the method: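 Human embryonic kidney cells tested by resazurin (Alamar blue) assay: 48 h with compound, then 24 h more after dye addition, single reading; EC₅₀ derived.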

[10] = tested on: Trypanosoma brucei brucei; assay: Antitrypanosomal activity against diminazene aceturate-resistant TbAT1 gene-deficient Trypanosoma brucei brucei AT1-KO after 3 days by alamar blue assay; type: functional, organism-based; conditions: Trypanosoma brucei, AT1-KO, 72 h; summary of the method: as §1

SMILES | EC50 [1] | EC50 [2] | selectivity ratio [3] | selectivity ratio [4] | EC50 [5] | Ratio EC50 [6] | EC50 [7] | Ratio EC50 [8] | EC50 [9] | EC50 [10]
O=C(c1ccc(C[P+](c2cccc3ccccc23)(c2cccc3ccccc23)c2cccc3ccccc23)cc1)c1ccc(C[P+](c2cccc3ccccc23)(c2cccc3ccccc23)c2cccc3ccccc23)cc1.[Br-].[Br-] | 180 nM | 4900 nM | 12 | 502 | 400 nM | 1.8 | 180 nM | 1 | 92000 nM | 339 nM
Cc1cccc([P+](Cc2ccc(Oc3ccc(C[P+](c4cccc(C)c4)(c4cccc(C)c4)c4cccc(C)c4)cc3)cc2)(c2cccc(C)c2)c2cccc(C)c2)c1.[Br-].[Br-] | 88 nM | 942 nM | 1.9 | 792 | 488 nM | 0.7 | 57 nM | 1.5 | 45400 nM | 43 nM
Cc1ccc([P+](Cc2ccc(Oc3ccc(C[P+](c4ccccc4)(c4ccccc4)c4ccc(C)cc4)cc3)cc2)(c2ccccc2)c2ccccc2)cc1.[Br-].[Br-] | 64 nM | 3340 nM | 23 | 2930 | 142 nM | 0.9 | 82 nM | 0.8 | 240000 nM | 77 nM
CC(C)C[P+](Cc1ccc(Cc2ccc(C[P+](CC(C)C)(CC(C)C)CC(C)C)cc2)cc1)(CC(C)C)CC(C)C.[Br-].[Br-] | 880 nM | 45900 nM | 141 | > 429 | 326 nM | 1.3 | 700 nM | 1.3 | > 300000 nM | 880 nM
Cc1ccc([P+](Cc2ccc(C(=O)c3ccccc3)cc2)(c2ccccc2)c2ccccc2)cc1.[Br-] | 100 nM | 7720 nM | 29 | 504 | 267 nM | 1 | 150 nM | 0.7 | 76800 nM | 150 nM
CCCC[P+](CCCC)(CCCC)Cc1ccc(C(=O)c2ccc(C[P+](CCCC)(CCCC)CCCC)cc2)cc1.[Br-].[Br-] | 1630 nM | 112000 nM | 315 | > 620 | 355 nM | 2.7 | 480 nM | 3.4 | > 300000 nM | 1320 nM
COc1ccccc1[P+](Cc1ccc(C(=O)c2ccc(C[P+](c3ccccc3OC)(c3ccccc3OC)c3ccccc3OC)cc2)cc1)(c1ccccc1OC)c1ccccc1OC.[Br-].[Br-] | 80 nM | 9000 nM | 45 | 1180 | 200 nM | 1.5 | 110 nM | 0.7 | 131000 nM | 160 nM
Cc1ccc([P+](Cc2ccc(C(=O)c3ccc(C[P+](c4ccccc4)(c4ccccc4)c4ccc(C)cc4)cc3)cc2)(c2ccccc2)c2ccccc2)cc1.[Br-].[Br-] | 183 nM | 16300 nM | 62 | 1450 | 260 nM | 1 | 180 nM | 1 | 261000 nM | 182 nM
